These results are taken from ChEMBL document CHEMBL3792280, “Design and synthesis of novel quinoxaline derivatives as potential candidates for treatment of multidrug-resistant and latent tuberculosis” (Bioorg Med Chem Lett, 2016).

Assay type in all cases: functional
Test [1] concerns Mycobacterium tuberculosis. The test is described as follows: Antimicrobial activity against isoniazid resistant Mycobacterium tuberculosis SRI 1369 after 7 days. The following applies: SRI 1369, 168 h. An outline of the steps: (§1)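 MIC in µg/mL, retested on susceptible H37Rv (SRI 1345) in the same panel as single-drug-resistant strains: isoniazid-, rifampin- and ofloxacin-resistant. Percent inhibition recorded at the MIC concentration. Ratio taken as MIC H37Rv / MIC resistant strain.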

The test system of test [2] is Mycobacterium tuberculosis. The test is described as follows: Antimicrobial activity against isoniazid resistant Mycobacterium tuberculosis SRI 1369 assessed as growth inhibition at MIC after 7 days. The method in brief:
as §1

Test [3] is described as follows: Ratio of MIC for Mycobacterium tuberculosis H37Rv SRI 1345 to MIC for isoniazid resistant Mycobacterium tuberculosis SRI 1369. The method in brief:
as §1

The test system of test [4] is Mycobacterium tuberculosis. In words: Antimicrobial activity against rifampicin resistant Mycobacterium tuberculosis SRI 1367 after 7 days. The following applies: SRI 1367, 168 h. An outline of the steps: as §1
The test system of test [5] is Mycobacterium tuberculosis. In words: Antimicrobial activity against rifampicin resistant Mycobacterium tuberculosis SRI 1367 assessed as growth inhibition at MIC after 7 days. The method in brief: as §1
The nature of test [6]: Ratio of MIC for Mycobacterium tuberculosis H37Rv SRI 1345 to MIC for rifampicin resistant Mycobacterium tuberculosis SRI 1367. An outline of the steps:
as §1

Test [7] has as its system Mycobacterium tuberculosis. In words: Antimicrobial activity against ofloxacin resistant Mycobacterium tuberculosis SRI 4000 after 7 days. The following applies: SRI 4000, 168 h. An outline of the steps:
as §1

Test [8] relates to Mycobacterium tuberculosis. The test is described as follows: Antimicrobial activity against ofloxacin resistant Mycobacterium tuberculosis SRI 4000 assessed as growth inhibition at MIC after 7 days. An outline of the steps:
as §1

Test [9] is described as follows: Ratio of MIC for Mycobacterium tuberculosis H37Rv SRI 1345 to MIC for ofloxacin resistant Mycobacterium tuberculosis SRI 4000. An outline of the steps:
as §1

≈ marks a conversion by molar mass, not a printed value.

Regarding `COC(=O)c1c(C(F)(F)F)[n+]([O-])c2ccc(N3CCN(c4ccc(F)cc4)CC3)cc2[n+]1[O-]`, the MIC in [1], in test [4] and in [7] was 0.19 µg/mL (≈ 0.407 µM) in each case. The “growth inhibition (GI)” value came to 51% in test [2], 73% in [5] and 81% in test [8]. Moreover, the Ratio in [3], in test [6] and in [9] was 8 in each case.

Regarding `CO[C@H]1/C=C/O[C@@]2(C)Oc3c(C)c(O)c4c(O)c(c(/C=N/N5CCN(C)CC5)c(O)c4c3C2=O)NC(=O)/C(C)=C\C=C\[C@H](C)[C@H](O)[C@@H](C)[C@@H](O)[C@@H](C)[C@H](OC(C)=O)[C@@H]1C` [RIFAMPIN], the minimum inhibitory concentration (MIC) (as a rule, the least concentration at which growth counts as inhibited) came out at 0.05 µg/mL (≈ 0.0608 µM) in test [1] and 0.195 µg/mL (≈ 0.237 µM) in test [7]. Moreover, the figures for the “growth inhibition (GI)” value in test [2] and in test [8] were 72% and 53%, respectively.

For the compound `Cc1c(C(=O)/C=C/c2ccccc2)[n+]([O-])c2cc(Cl)ccc2[n+]1[O-]`, the MIC in [1] is 1 µg/mL (≈ 2.93 µM); in test [4], 0.5 µg/mL (≈ 1.47 µM); in test [7], 0.5 µg/mL (≈ 1.47 µM). Further, the “growth inhibition (GI)” value in [2] is reported as 64%; in [5], 51%; in test [8] it was 100%. The figures for the Ratio in test [3], in test [6] and in test [9] were 2, 4 and 4, respectively.

Consider `O=C(c1ccco1)c1c(C(F)(F)F)[n+]([O-])c2cc(Cl)c(N3CCOCC3)cc2[n+]1[O-]`, for which the minimum inhibitory concentration (MIC) in test [1] is 0.5 µg/mL (≈ 1.13 µM); in test [4], 0.5 µg/mL (≈ 1.13 µM); in test [7], 0.25 µg/mL (≈ 0.563 µM). The “growth inhibition (GI)” value is on record as 78% in test [2], 66% in test [5] and 76% in [8]. For the same compound, the values for the Ratio in [3], in [6] and in test [9] were 4, 4 and 8, respectively.

`CC(=O)c1c(C(F)(F)F)nc2cc(F)c(N3CCSCC3)cc2[n+]1[O-]`: the minimal inhibitory concentration (MIC) amounted to 0.75 µg/mL (≈ 2 µM) in test [1], 0.38 µg/mL (≈ 1.01 µM) in test [4] and 0.19 µg/mL (≈ 0.506 µM) in test [7]. In addition, the “growth inhibition (GI)” value is 89% in test [2], 75% in test [5] and 62% in test [8]. For the same compound, the Ratio came out at 1 in test [3], 2 in test [6] and 4 in test [9].

Take `CC(=O)c1c(C(F)(F)F)[n+]([O-])c2cc(F)c(N3CCCCC3)cc2[n+]1[O-]`: the minimal inhibitory concentration (MIC) in test [1], in test [4] and in test [7] was 0.25 µg/mL (≈ 0.67 µM) throughout. Besides, the “growth inhibition (GI)” value was 57% in test [2], 68% in test [5] and 84% in test [8].

In turn, `NNC(=O)c1ccncc1` [ISONIAZID] returned an MIC in test [4] of 0.02 µg/mL (≈ 0.146 µM). In addition, the “growth inhibition (GI)” value in test [5] was found to be 55%.
